Reference: ChEMBL document CHEMBL1147446, “Antagonists of human CCR5 receptor containing 4-(pyrazolyl)piperidine side chains. Part 3: SAR studies on the benzylpyrazole segment” (Bioorg Med Chem Lett, 2004)

Assays:
HeLa [1] = assay: Antiviral activities in a cell culture HIV-1 infectivity inhibition assay using HeLa cells plus 50% normal human serum; assay type: functional
in vivo [2] = conditions: rat
in vivo [3] = conditions: rat; remark: listed apart in the source
[4] = target: Voltage-gated inwardly rectifying potassium channel KCNH2 (Homo sapiens, UniProt Q12809); assay: Binding affinity against hERG Voltage-gated potassium channel subunit Kv11.1
[5] = Plasma clearance in dog (dosed as a mixture of five compounds at 0.5 mpk each via iv only); assay type: ADME, organism-based, Canis lupus familiaris; conditions: read-out: Clp
Method in brief: (§1)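 Dogs received a five-compound cassette by iv only, 0.5 mpk of each compound.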

[6] = target: C-C chemokine receptor type 5 (Homo sapiens, UniProt P51681); assay: Inhibitory concentration for displacement of [125I]-MIP-1 alpha from recombinant human CC chemokine receptor 5 (CCR5) expressed in CHO cell; assay type: cell-based
Method in brief: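 Competitive binding to CCR5 on CHO cell membranes, read as displacement of [125I]-labeled MIP-1α. IC50 values are means of triplicate determinations. Standard errors were normally <15% within an assay. Assay-to-assay variation was within ±2-fold, judged from a standard compound.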

[7] = Half life in dog (dosed as a mixture of five compounds at 0.5 mpk each via iv only); assay type: ADME, organism-based, Canis lupus familiaris; conditions: in vivo; method in brief: as §1
HeLa [8] = assay: Antiviral activities in a cell culture HIV-1 infectivity inhibition assay using HeLa cells; assay type: functional; conditions: Homo sapiens
Canis familiaris [9] = assay: […] AUCN in dog (dosed as a mixture of five compounds at 0.5 mpk each via iv only); assay type: ADME, organism-based, Canis lupus familiaris; conditions: in vivo
in vivo [10] = conditions: rat, plasma
HeLa [11] = assay: Inhibition of HIV-1 infectivity using BAL-1 strain against HeLa cell line was determined; assay type: functional; conditions: Homo sapiens
[12] = target: Sodium-dependent noradrenaline transporter (Homo sapiens) (UniProt P23975); assay: Inhibitory activity against human adrenergic norepinephrine transporter at 10 uM
[13] = In vitro antiviral activity using peripheral blood mononuclear cell (PBMC) HIV-1 spread assay; assay type: functional; conditions: Homo sapiens
[14] = target: T1, Sodium-dependent dopamine transporter (Homo sapiens, UniProt Q01959); assay: (§2) Inhibitory activity against human dopamine transporter at 10 uM
D(3) dopamine receptor = D(3) dopamine receptor (Homo sapiens, UniProt P35462); assay: Inhibitory activity against human dopamine receptor D3 at 10 uM
[15] = (§3) Inhibitory activity against rat Na+ channel site 2 at 10 uM
Canis familiaris [16] = assay: […] AUCN in dog ( (dosed as a mixture of five compounds at 0.5 mpk each via iv only); assay type: ADME, organism-based, Canis lupus familiaris; conditions: in vivo
[17] = In vitro antiviral activity using peripheral blood mononuclear cell (PBMC) HIV-1 spread assay in presence of 50% normal human serum; assay type: functional
[18] = target: L-type calcium channel, benzothiazepine site (Rattus norvegicus, UniProt P22002+P27732+Q02485); assay: Inhibition of binding to rat L-type Calcium channel benzothiazepine site at 10 uM; assay type: functional
Rattus norvegicus = organism: Rattus norvegicus; assay: as §3
[19] = target: T1, Sodium-dependent dopamine transporter; assay: as §2; remark: listed apart in the source
Canis familiaris [20] = assay: Oral AUCN in dog (dosed at 0.5 mpk iv ); conditions: in vivo, 0.5 mg/kg
in vivo [21] = conditions: dog
in vivo [22] = conditions: dog, plasma, iv, 0.5 mg/kg

Sequence of C-C chemokine receptor type 5 (P51681 whole entry): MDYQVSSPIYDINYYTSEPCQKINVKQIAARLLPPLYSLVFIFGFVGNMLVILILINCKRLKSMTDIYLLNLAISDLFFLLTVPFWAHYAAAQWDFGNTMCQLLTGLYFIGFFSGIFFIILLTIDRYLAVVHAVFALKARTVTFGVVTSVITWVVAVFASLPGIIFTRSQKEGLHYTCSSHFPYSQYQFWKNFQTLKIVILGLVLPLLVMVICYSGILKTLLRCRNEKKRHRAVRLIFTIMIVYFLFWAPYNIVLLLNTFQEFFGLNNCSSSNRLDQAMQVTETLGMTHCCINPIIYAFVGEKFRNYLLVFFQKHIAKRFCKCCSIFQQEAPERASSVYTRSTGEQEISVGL
Sequence of Voltage-gated inwardly rectifying potassium channel KCNH2 (Q12809 whole entry): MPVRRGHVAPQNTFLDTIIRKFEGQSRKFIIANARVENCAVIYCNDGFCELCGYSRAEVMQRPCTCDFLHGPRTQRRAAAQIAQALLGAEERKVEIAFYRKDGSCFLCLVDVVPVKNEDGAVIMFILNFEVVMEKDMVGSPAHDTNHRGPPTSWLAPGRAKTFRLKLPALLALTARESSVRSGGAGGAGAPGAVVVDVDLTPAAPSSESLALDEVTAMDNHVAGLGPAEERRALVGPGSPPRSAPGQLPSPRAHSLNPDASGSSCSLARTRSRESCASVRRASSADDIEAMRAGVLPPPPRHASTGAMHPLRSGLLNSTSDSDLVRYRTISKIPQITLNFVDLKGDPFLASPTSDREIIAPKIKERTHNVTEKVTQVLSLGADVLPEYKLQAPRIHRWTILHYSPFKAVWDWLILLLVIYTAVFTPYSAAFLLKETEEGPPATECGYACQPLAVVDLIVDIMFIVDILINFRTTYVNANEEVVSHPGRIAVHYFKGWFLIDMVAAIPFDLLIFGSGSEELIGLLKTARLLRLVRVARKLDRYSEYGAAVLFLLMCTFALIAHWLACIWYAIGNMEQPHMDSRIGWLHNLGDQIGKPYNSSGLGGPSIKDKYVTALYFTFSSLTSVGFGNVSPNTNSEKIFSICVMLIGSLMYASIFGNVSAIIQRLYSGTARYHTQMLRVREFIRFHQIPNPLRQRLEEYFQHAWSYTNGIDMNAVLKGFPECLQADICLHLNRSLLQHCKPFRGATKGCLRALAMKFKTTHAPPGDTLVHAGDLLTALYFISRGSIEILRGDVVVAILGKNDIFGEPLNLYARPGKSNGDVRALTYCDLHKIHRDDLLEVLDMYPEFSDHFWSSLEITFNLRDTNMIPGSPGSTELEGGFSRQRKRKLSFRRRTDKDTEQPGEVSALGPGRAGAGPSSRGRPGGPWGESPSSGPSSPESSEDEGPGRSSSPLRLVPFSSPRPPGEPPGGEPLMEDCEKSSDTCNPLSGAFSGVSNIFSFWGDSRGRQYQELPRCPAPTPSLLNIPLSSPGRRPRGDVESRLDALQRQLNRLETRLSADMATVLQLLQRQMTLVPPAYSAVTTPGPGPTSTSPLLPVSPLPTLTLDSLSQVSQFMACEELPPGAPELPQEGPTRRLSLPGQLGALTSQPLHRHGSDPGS
Sequence of Sodium-dependent noradrenaline transporter (Homo sapiens) (P23975 whole entry): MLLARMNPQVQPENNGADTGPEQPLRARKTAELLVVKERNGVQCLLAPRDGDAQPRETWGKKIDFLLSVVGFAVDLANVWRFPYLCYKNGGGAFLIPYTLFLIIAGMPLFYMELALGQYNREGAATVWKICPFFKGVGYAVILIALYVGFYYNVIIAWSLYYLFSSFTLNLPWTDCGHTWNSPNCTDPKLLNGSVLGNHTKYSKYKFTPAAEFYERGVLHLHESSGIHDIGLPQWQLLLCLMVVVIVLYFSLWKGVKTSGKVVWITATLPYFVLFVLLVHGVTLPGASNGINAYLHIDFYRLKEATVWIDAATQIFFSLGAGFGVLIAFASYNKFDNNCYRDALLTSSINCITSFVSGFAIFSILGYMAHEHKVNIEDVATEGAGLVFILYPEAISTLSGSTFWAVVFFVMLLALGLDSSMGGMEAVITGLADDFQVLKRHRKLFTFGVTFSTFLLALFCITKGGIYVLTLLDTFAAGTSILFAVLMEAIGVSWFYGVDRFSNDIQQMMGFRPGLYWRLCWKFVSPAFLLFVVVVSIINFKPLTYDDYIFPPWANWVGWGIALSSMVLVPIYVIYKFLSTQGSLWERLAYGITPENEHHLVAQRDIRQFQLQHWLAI
Sequence of D(3) dopamine receptor (P35462 whole entry): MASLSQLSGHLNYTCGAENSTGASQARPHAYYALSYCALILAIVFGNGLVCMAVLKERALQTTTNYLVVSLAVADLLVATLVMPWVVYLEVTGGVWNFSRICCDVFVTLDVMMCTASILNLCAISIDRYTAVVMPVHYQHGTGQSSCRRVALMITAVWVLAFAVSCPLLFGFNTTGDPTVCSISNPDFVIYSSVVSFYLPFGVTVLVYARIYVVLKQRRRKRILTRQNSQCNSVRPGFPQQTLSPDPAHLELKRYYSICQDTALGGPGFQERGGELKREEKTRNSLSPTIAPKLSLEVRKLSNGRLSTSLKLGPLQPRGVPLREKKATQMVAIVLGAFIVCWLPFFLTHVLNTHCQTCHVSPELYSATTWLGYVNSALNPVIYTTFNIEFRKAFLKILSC
T1 sequence (Q01959 whole entry): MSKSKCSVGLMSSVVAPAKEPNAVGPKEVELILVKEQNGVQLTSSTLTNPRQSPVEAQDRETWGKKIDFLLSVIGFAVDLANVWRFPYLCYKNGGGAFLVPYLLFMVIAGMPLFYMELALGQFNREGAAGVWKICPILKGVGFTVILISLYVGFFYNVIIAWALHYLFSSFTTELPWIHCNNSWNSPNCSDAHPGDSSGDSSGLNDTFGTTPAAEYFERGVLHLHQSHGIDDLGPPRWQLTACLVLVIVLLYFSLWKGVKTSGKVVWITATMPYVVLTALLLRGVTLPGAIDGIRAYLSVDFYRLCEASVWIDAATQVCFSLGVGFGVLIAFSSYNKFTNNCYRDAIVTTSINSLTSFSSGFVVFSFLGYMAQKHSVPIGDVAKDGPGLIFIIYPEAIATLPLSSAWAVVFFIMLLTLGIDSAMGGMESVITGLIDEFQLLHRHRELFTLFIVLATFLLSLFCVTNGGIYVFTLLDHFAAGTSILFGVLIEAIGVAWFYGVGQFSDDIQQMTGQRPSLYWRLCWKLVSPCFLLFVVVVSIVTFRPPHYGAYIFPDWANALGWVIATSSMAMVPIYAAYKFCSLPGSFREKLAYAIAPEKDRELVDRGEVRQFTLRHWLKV

| half-life (in vivo [2]) [min] | bioavailability (in vivo [3]) [%] | clearance [5] [mL/min/kg] | IC50 [6] [nM] | half-life [7] [min] | IC90 (HeLa [8]) [nM] | Structure (SMILES) | IC90 (HeLa [1]) [nM] | further results |
| --- | --- | --- | --- | --- | --- | --- | --- | --- |
| 32.4 | 13 | – | – | – | – | CC[C@H](C)[C@H](C(=O)O)N1C[C@H](CN2CCC(c3cc(Cc4ccccc4)nn3CC)CC2)[C@@H](c2cccc(F)c2)C1 | 100 | Ki [4]: 30 µM |
| – | – | 5.5 | 0.3 | 168 | 0.4 | CCn1nc(Cc2ccc(C(F)(F)F)cc2)cc1C1CCN(C[C@H]2CN([C@@H](C(=O)O)C(C)(C)C)C[C@@H]2c2cccc(F)c2)CC1 | 33 | AUC N (Canis familiaris [9]): 4.9 uM hr dose-1 |
| 78 | 18 | – | 0.3 | – | 0.4 | CCn1nc(Cc2ccc(-c3ccccc3)cc2)cc1C1CCN(C[C@H]2CN([C@@H](C(=O)O)C3CCCCC3)C[C@@H]2c2cccc(F)c2)CC1 | 11 | Ki [4]: 0.4 µM; clearance (in vivo [10]): 5.3 mL/min/kg |
| – | – | – | – | – | – | CCn1nc(Cc2ccccc2)cc1C1CCN(C[C@H]2CN([C@@H](C(=O)O)C3CCCCC3)C[C@@H]2c2ccccc2)CC1 | – | IC90 (HeLa [11]): 400 pM |
| 138 | 41 | 3.8 | 1.1 | 186 | 0.4 | CC[C@H](C)[C@H](C(=O)O)N1C[C@H](CN2CCC(c3cc(Cc4ccc(OC(F)(F)F)cc4)nn3CC)CC2)[C@@H](c2cccc(F)c2)C1 | 33 | inhibition [12]: 42%; IC95 [13]: 2.5 nM; IC50 [14]: 3.6 µM; IC50 (D(3) dopamine receptor): 2.7 µM; IC50 [15]: 1200 nM; clearance (in vivo [10]): 8.8 mL/min/kg; AUC N (Canis familiaris [16]): 6.8 uM hr dose-1; IC95 [17]: 0.02 µM; inhibition at 10 µM [18]: 46% |
| – | – | – | 1.3 | – | < 0.14 | CCn1nc(Cc2ccc(C#N)cc2)cc1C1CCN(C[C@H]2CN([C@@H](C(=O)O)C(C)(C)C)C[C@@H]2c2cccc(F)c2)CC1 | 3.7 | inhibition (Rattus norvegicus): 44%; inhibition [19]: 17%; inhibition [12]: 23%; IC50 (D(3) dopamine receptor): 4 µM; inhibition at 10 µM [18]: 1% |
| – | – | 25 | – | 45 | – | CCn1nc(Cc2ccccc2)cc1C1CCN(C[C@H]2CN([C@@H](C(=O)O)C(C)(C)C)C[C@@H]2c2cccc(F)c2)CC1 | 100 | AUC N (Canis familiaris [20]): 2.3 µM hr dose-1; half-life (in vivo [21]): 38.4 min; AUC N (Canis familiaris [9]): 1.2 uM hr dose-1; clearance (in vivo [22]): 13 mL/min/kg |
